# Compound activity deposited in PubChem BioAssay by Sanford-Burnham Center for Chemical Genomics.
# Hits are enriched below; roughly 1.4% of the tested compounds scored in any of these assays.
# CendR NRP1 mod – modulators of CendR peptide binding to NRP-1, primary screen, biochemical, fluorescence polarization, uHTS | FAM-RPARPAR peptide binding to NRP-1 | inhibition, % at 25 µM | 360,000 compounds, 0.85% hits;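 active = inhibition or corrected inhibition above about 18%, plus a signal ratio from 0.5 to 1.5, limit read from the data, passing the limit was not always enough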
# Target sequence (O14786 whole entry, looked up): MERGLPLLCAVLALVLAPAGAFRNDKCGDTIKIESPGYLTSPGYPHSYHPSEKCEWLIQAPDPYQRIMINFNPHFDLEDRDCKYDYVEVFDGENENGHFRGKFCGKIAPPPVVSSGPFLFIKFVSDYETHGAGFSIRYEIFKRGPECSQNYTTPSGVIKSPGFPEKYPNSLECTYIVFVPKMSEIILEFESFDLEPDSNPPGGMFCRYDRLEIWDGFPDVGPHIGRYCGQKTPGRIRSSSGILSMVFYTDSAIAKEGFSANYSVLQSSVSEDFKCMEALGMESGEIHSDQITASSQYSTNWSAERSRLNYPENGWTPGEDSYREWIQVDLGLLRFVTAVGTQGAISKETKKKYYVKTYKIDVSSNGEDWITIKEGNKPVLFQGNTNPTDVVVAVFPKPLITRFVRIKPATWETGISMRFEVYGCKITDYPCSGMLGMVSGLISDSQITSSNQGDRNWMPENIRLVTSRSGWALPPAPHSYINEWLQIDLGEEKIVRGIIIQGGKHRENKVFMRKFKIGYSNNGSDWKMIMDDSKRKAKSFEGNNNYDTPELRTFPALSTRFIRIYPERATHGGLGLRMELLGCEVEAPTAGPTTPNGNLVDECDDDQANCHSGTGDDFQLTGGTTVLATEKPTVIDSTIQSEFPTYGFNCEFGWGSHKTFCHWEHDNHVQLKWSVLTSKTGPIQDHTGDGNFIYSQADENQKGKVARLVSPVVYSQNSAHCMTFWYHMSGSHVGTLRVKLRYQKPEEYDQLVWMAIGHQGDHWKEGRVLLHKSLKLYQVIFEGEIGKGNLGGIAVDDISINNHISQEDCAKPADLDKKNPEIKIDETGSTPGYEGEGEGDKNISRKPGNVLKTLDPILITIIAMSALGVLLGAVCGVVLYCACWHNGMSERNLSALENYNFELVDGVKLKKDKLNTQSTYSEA
# MT1-MMP act inh – blockers of MT1-MMP proenzyme processing, primary screen, HT1080 RFP-PRO-GFP cells, GFP/RFP fluorescence; AID 651647, 2012; GFP/RFP ratio fluorescence, overnight; percent of plate control window, DMSO zero; Matrix metalloproteinase-14 (Homo sapiens), P50281; 360,000 compounds, 0.061% hits; GFP/RFP ratio change, % at 20 µM;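 active = GFP/RFP ratio change of at least 30% with cell ATP level not reduced by more than half and red fluorescence within 50% of control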
#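 Assay system: HT1080 RFP-PRO-GFP cells. Benchmarks: DMSO vehicle wells and RFP-L50D-GFP reporter cell wells. Times: overnight cell settling, then overnight compound exposure, 37 °C, 5% CO2. Compound: 20 µM single dose, 1% DMSO. Read-out basis: GFP/RFP fluorescence ratio.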
# iPSC survival up – enhancers of single-cell hiPSC survival, primary screen, ATPlite luminescence. AID 602274, 2012. 100% = ROCK inhibitor wells, 0% = DMSO. survival enhancement, % at 20 µM. 360,000 compounds, 0.044% hits; in the data active = survival enhancement above about 18%;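 also: cells exposed to compounds for 16 hours before the ATP read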
# SKN-1 block – suppressors of acrylamide-induced Pgst-4::GFP reporter in worms, primary screen, SKN-1 inhibitor project, whole organism, uHTS, GFP/RFP fluorescence ratio, strain VP596 | inhibition, % at 21.8 µM | 360,000 compounds, 0.49% hits | C. elegans VP596 Pgst-4::GFP/RFP ratio, 24 h;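 active = interference check ratio from 0.5 to 1.5 plus GFP to RFP signal ratio inhibition reaching or exceeding a fixed threshold, cut at about 30% in these data, passing the limit was not always enough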
# * = called active by the depositor; / = no result shown; ! = not confirmed by another sample.
SMILES,CendR NRP1 mod,MT1-MMP act inh,iPSC survival up,SKN-1 block
Cc1csc(SCC(=O)NC(=O)NC(C)(C)C)n1,13,1,1,8
Fc1cccc(-c2csc(-c3ccno3)n2)c1,-1,2,0,52*
CCCn1c(NCCO)nc2ccccc21,0,2,7,6
COc1ccccc1NC(=O)Nc1nc(C(N)Cc2ccccc2)cs1 (stereo not drawn),-5,1,-3,0
COC/C=C/C1=CC2=CC(=O)C(C)(OC(=O)c3cnc4ccccc4n3)C(=O)C2=CN1C(CO)CO (stereo not drawn),37*,-3,-1,3
CCCc1nc2ccc(Cl)cn2c1Cc1ccsc1,28*,-6,-1,-8
Oc1c(N=Nc2nn[nH]n2)ccc2ccccc12,15,10,-1,54*
C=CCOc1ccc(C2NC(=O)c3ccccc3O2)cc1OC (stereo not drawn),1,5,8,-1
CC(Sc1ncn[nH]1)C(=O)Nc1ccc(Cl)cn1 (stereo not drawn),0,-2,0,3
O=C(CN1C(=O)NC(Cc2ccccc2)C1=O)Nc1ccc(F)cc1 (stereo not drawn),3,0,0,-22
COc1cccc(OC)c1C(=O)NCCSC1CCCCC1,-4,0,-1,-6
COc1ccc([N+](=O)[O-])cc1NC(=O)CCNC(=O)Cn1ccc2ccccc2c1=O,30*,-3,0,-15
O=C(Nc1nccs1)c1cc(Cl)ccc1[N+](=O)[O-],10,-4,0,0
Cc1nc2ccc(S(=O)(=O)NCC(=O)NC(C)c3ccccc3)cc2s1 (stereo not drawn),14,1,1,4
Cc1snc(S(=O)(=O)/C(C#N)=N/Nc2cccc(C(F)(F)F)c2)c1C#N,27*,10,-1,1
Cc1ccc(S(=O)(=O)N2[C@@H](c3ccc(Cl)cc3)C(C(=O)OC(C)(C)C)=CC[C@H]2c2ccc(Cl)c(Cl)c2)cc1,30*,-10,-1,6
Cn1c(=O)c2[nH]c(CN(Cc3ccccc3)Cc3ccccc3)nc2n(C)c1=O,-11,-28,2,-19
COc1ccc(C(CNC(=O)COc2ccc(Br)cc2F)N2CCCC2)cc1 (stereo not drawn),-4,3,-1,9
NC(=O)c1ccccc1N=Cc1cccnc1,33*,3,0,-7
COc1ccc(C(=O)NCCN2CCN(C(=O)c3ccc(OC)c(OC)c3)CC2)cc1OC,1,3,-1,-2
Clc1ncc(CN2CCN(Cc3ccccc3)CC2)s1,-1,3,-3,-8
CC(c1ccncc1)C(C)c1ccncc1 (stereo not drawn),23*,-1,1,5
Cc1ccc(-c2cc(C(=O)N/N=C/c3c(C)nn(-c4ccccc4)c3C)[nH]n2)cc1,2,15,1,47*
Cc1cc(S(=O)(=O)N(Cc2ccc(C(C)(C)C)cc2)Cc2cccs2)ccc1-n1cnnn1,-4,-11,-2,-3
Cc1nn(CCO)c(N)c1C1(O)C(=O)Nc2c(Cl)cc(Cl)cc21 (stereo not drawn),24*,-1,0,2
SMILES,CendR NRP1 mod,MT1-MMP act inh,iPSC survival up,SKN-1 block
CCOc1ccc(CNC(=O)CCC(=O)N2Cc3cccc(OC)c3Oc3ncccc32)cc1,-1,0,0,3
CC(=O)N1N=C(c2c(-c3ccccc3)c3cc(Br)ccc3[nH]c2=O)CC1c1ccco1 (stereo not drawn),24*,-17,-1,10
Cc1ccc(NC(=O)c2nc[nH]c2C(=O)N2CCC(C)CC2)cc1,-2,3,2,21
Cc1c(OCC(=O)NCc2ccccn2)ccc2c3c(c(=O)oc12)CCCC3,-4,-1,0,-3
N#CC1(c2ccccc2)CCCN1C(=O)c1ccccc1Cl (stereo not drawn),26*,5,-2,4
Cc1ccc(C(=O)N[C@H](C(=O)OCC(=O)c2ccc[nH]2)C(C)C)cc1,0,1,-2,-1
CCN(CC)c1ccc(S(=O)(=O)N2CCOCC2)cc1NC(=O)CN1C(=O)NC2(CCCC2)C1=O,11,-3,0,-5
CCOc1ccc(C(=O)SC2=NCCS2)cc1,-1,4,0,0
CCOc1ccc(C(=O)COC(=O)c2nn(CC)c(=O)c3ccccc23)cc1,19*,2,0,4
O=C(Nc1cccc(Cl)c1)N(CCN1CCOCC1)Cc1cccc(Cl)c1,5,0,4,14
Cc1ccc(/C=N/NC(=O)c2ccoc2C)s1,-8,-1,-1,-12
C=CCNc1nc(NCCN2CCOCC2)nc(N2CCOCC2)n1,3,-4,1,35*
Cn1c(=O)c2[nH]c(COc3ccccc3)nc2n(C)c1=O,32*,-17,8,2
CCOC(=O)/C(N=Nc1c(C)n(C)n(-c2ccccc2)c1=O)=C(/O)c1ccccc1,32*,6,-1,0
COc1ccc2nc3ccccc3nc2c1N,29*,6,0,25
CN(C)c1ccc(CC(=O)N2CCCC(c3cc(C(=O)Nc4ccc5c(c4)OCO5)no3)C2)cc1 (stereo not drawn),33*,1,-1,20
CCOC(=O)N1CCN(C(=O)C[C@@H]2C[C@@]3(C(=O)OCC)CCCC=C3N(Cc3ccccc3)C2=O)CC1,36*,1,/,-5
C(=C\c1nnc(-c2cccs2)o1)/c1ccccc1,1,-2,1,77*
COC(=O)C1=C(C)NC(C)=C(C(=O)OC)C1C(=O)OC(C)C(=O)c1ccccc1 (stereo not drawn),25*!,1,1,-2
Cc1ccccc1S(=O)Cc1ccc(C(=O)N2CCN(C3CCCCC3)CC2)o1 (stereo not drawn),5,5,0,-9
O=C(Nc1ccc(N2CCCCC2)cc1)c1ccc2ccccc2n1,-36,7,-1,69*
Cc1ccc(OCCN2CCN(c3nc(NCc4ccco4)c4ccccc4n3)CC2)cc1,-2,5,24*,2
COc1ccc(S(=O)(=O)NC(C)C(=O)NCc2ccncc2)cc1OC (stereo not drawn),0,2,0,18
CC(=O)N=C1SC2CS(=O)(=O)CC2N1c1cccc(Cl)c1Cl (stereo not drawn),0,4,-1,40*
